Laboratory results reported in ChEMBL document CHEMBL5724801, “EUbOPEN Chemogenomics Library - Multiplex” (2024).
Several values for one entry are separate records, joined by “and”; a condition that tells them apart may be missing. Identical values can stand only once.

What was measured:
Fibroblast = assay: Multiplex assay against human fibroblast; format: toxicity, cell-based
How it was run: (§1)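 Tubulin, mitochondrial-mass and membrane-permeability phenotypes are per cents of healthy-nucleus cells. Cells were gated by CellPathfinder machine learning into Hoechst high-intensity objects or normal cells, normal cells into healthy, pyknosed or fragmented nuclei, and pyknosed cells into mitotic or apoptotic. Before that, live cells stained at seeding with Hoechst33342, BioTracker Green Microtubule Cytoskeleton Dye, MitoTracker Red and Annexin V Alexa Fluor 680 were imaged on a CQ1 microscope at 37°C and 5% CO2 after compound addition.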

HEK-293T = assay: Multiplex assay against HEK293T; format: toxicity, cell-based; conditions: human; how it was run: as §1
[1] = 24 h, 1 µM, compound concentration 1 uM
[2] = 24 h, 10 µM, compound concentration 10 uM
[3] = 48 h, 1 µM, compound concentration 1 uM
[4] = 48 h, 10 µM, compound concentration 10 uM
[5] = 12 h, 1 µM, compound concentration 1 uM
[6] = 12 h, 10 µM, compound concentration 10 uM

O=C(Nc1ccccc1Cl)c1cnc2ccc(C3CCNCC3)cn12.O=C(O)C(=O)O
Population Mitotic Cells (%) (Fibroblast; [1]): 85.71% and 74.29% | Population Normal (%) (Fibroblast; [1]): 100% | Population Pyknosed Nuclei (%) (Fibroblast; [1]): 16.13% and 15.42% | Population Tubulin-Different-Phenotype (%) (Fibroblast; [1]): 19.75% and 25.54% | Total Cell Count (Fibroblast; [1]): 217 and 227 | Population Apoptotic (%) (Fibroblast; [2]): 35.29% and 37.66% | Population Healthy Nuclei (%) (Fibroblast; [2]): 67.43% and 62.44% | Population Hoechst High Intensity Objects (%) (Fibroblast; [2]): 0% | Population Membrane Permeable-Phenotype (%) (Fibroblast; [2]): 6.78% and 10.53% | Population Mitochondria Different-Phenotype (%) (Fibroblast; [2]): 28.81% and 18.05% | Population Mitotic Cells (%) (Fibroblast; [2]): 64.71% and 62.34% | Population Normal (%) (Fibroblast; [2]): 100% | Population Pyknosed Nuclei (%) (Fibroblast; [2]): 19.43% and 36.15% | Population Tubulin-Different-Phenotype (%) (Fibroblast; [2]): 49.15% and 60.9% | Total Cell Count (Fibroblast; [2]): 175 and 213 | Population Fragmented Nuclei (%) (Fibroblast; [3]): 11.26% and 5.24% | Population Healthy Nuclei (%) (Fibroblast; [3]): 79.73% and 81.22% | Population Hoechst High Intensity Objects (%) (Fibroblast; [3]): 0% | Population Membrane Permeable-Phenotype (%) (Fibroblast; [3]): 2.26% and 5.91% | Population Mitochondria Different-Phenotype (%) (Fibroblast; [3]): 7.91% and 2.15% | Population Mitotic Cells (%) (Fibroblast; [3]): 90% and 64.52% | Population Normal (%) (Fibroblast; [3]): 100% | Population Pyknosed Nuclei (%) (Fibroblast; [3]): 9.01% and 13.54% | Population Tubulin-Different-Phenotype (%) (Fibroblast; [3]): 12.43% and 28.49% | Total Cell Count (Fibroblast; [3]): 222 and 229 | Population Apoptotic (%) (Fibroblast; [4]): 33.33% and 60.38% | Population Fragmented Nuclei (%) (Fibroblast; [4]): 10.9% and 1.94% | Population Healthy Nuclei (%) (Fibroblast; [4]): 75.64% and 63.87% | Population Hoechst High Intensity Objects (%) (Fibroblast; [4]): 0% and 0.64% | Population Mitochondria Different-Phenotype (%) (Fibroblast; [4]): 13.56% and 16.16% | Population Mitotic Cells (%) (Fibroblast; [4]): 66.67% and 39.62% | Population Normal (%) (Fibroblast; [4]): 100% and 99.36% | Population Pyknosed Nuclei (%) (Fibroblast; [4]): 13.46% and 34.19% | Population Tubulin-Different-Phenotype (%) (Fibroblast; [4]): 50.85% and 74.75% | Total Cell Count (Fibroblast; [4]): 156 | Population Apoptotic (%) (HEK-293T; [5]): 13.38% and 9.73% | Population Fragmented Nuclei (%) (HEK-293T; [5]): 1.98% and 9.79% | Population Hoechst High Intensity Objects (%) (HEK-293T; [5]): 0.39% and 0% | Population Membrane Permeable-Phenotype (%) (HEK-293T; [5]): 1.89% and 0% | Population Mitotic Cells (%) (HEK-293T; [5]): 86.62% and 90.27% | Population Normal (%) (HEK-293T; [5]): 99.61% and 100% | Population Pyknosed Nuclei (%) (HEK-293T; [5]): 56.13% and 79.02% | Population Tubulin-Different-Phenotype (%) (HEK-293T; [5]): 20.75% and 18.75% | Total Cell Count (HEK-293T; [5]): 254 and 143 | Population Apoptotic (%) (HEK-293T; [6]): 16.08% and 15.91% | Population Fragmented Nuclei (%) (HEK-293T; [6]): 4.31% and 3.38% | Population Hoechst High Intensity Objects (%) (HEK-293T; [6]): 0.48% and 0% | Population Membrane Permeable-Phenotype (%) (HEK-293T; [6]): 1.75% and 0% | Population Mitochondria Different-Phenotype (%) (HEK-293T; [6]): 66.67% and 72.73% | Population Mitotic Cells (%) (HEK-293T; [6]): 83.92% and 84.09% | Population Normal (%) (HEK-293T; [6]): 99.52% and 100% | Population Pyknosed Nuclei (%) (HEK-293T; [6]): 68.42% and 89.19% | Population Tubulin-Different-Phenotype (%) (HEK-293T; [6]): 52.63% and 54.55% | Total Cell Count (HEK-293T; [6]): 210 and 148 | Population Apoptotic (%) (HEK-293T; [1]): 19.23% and 23.68% | Population Fragmented Nuclei (%) (HEK-293T; [1]): 1.95% and 4.9% | Population Hoechst High Intensity Objects (%) (HEK-293T; [1]): 0.97% and 0% | Population Membrane Permeable-Phenotype (%) (HEK-293T; [1]): 0.74% and 4.55% | Population Mitochondria Different-Phenotype (%) (HEK-293T; [1]): 37.5% and 22.73% | Population Mitotic Cells (%) (HEK-293T; [1]): 80.77% and 76.32% | Population Normal (%) (HEK-293T; [1]): 99.03% and 100% | Population Pyknosed Nuclei (%) (HEK-293T; [1]): 31.71% and 79.72% | Population Tubulin-Different-Phenotype (%) (HEK-293T; [1]): 31.25% and 22.73% | Total Cell Count (HEK-293T; [1]): 414 and 143 | Population Apoptotic (%) (HEK-293T; [2]): 34.45% and 29.91% | Population Fragmented Nuclei (%) (HEK-293T; [2]): 4.76% and 4% | Population Healthy Nuclei (%) (HEK-293T; [2]): 43.72% and 18% | Population Hoechst High Intensity Objects (%) (HEK-293T; [2]): 0% | Population Membrane Permeable-Phenotype (%) (HEK-293T; [2]): 0.99% and 3.7% | Population Mitochondria Different-Phenotype (%) (HEK-293T; [2]): 74.26% and 51.85% | Population Mitotic Cells (%) (HEK-293T; [2]): 65.55% and 70.09% | Population Normal (%) (HEK-293T; [2]): 100% | Population Pyknosed Nuclei (%) (HEK-293T; [2]): 51.52% and 78% | Population Tubulin-Different-Phenotype (%) (HEK-293T; [2]): 81.19% and 40.74% | Total Cell Count (HEK-293T; [2]): 231 and 150 | Population Apoptotic (%) (HEK-293T; [3]): 9.3% and 24.49% | Population Fragmented Nuclei (%) (HEK-293T; [3]): 3.3% and 6.21% | Population Healthy Nuclei (%) (HEK-293T; [3]): 83.82% and 32.92% | Population Hoechst High Intensity Objects (%) (HEK-293T; [3]): 0.1% and 0% | Population Membrane Permeable-Phenotype (%) (HEK-293T; [3]): 2.62% and 1.89% | Population Mitochondria Different-Phenotype (%) (HEK-293T; [3]): 28.13% and 43.4% | Population Mitotic Cells (%) (HEK-293T; [3]): 90.7% and 75.51% | Population Normal (%) (HEK-293T; [3]): 99.9% and 100% | Population Apoptotic (%) (HEK-293T; [4]): 20% and 23.23% | Population Fragmented Nuclei (%) (HEK-293T; [4]): 3.53% and 4.03% | Population Healthy Nuclei (%) (HEK-293T; [4]): 73.65% and 29.53% | Population Hoechst High Intensity Objects (%) (HEK-293T; [4]): 0.21% and 0% | Population Membrane Permeable-Phenotype (%) (HEK-293T; [4]): 1.97% and 0% | Population Mitochondria Different-Phenotype (%) (HEK-293T; [4]): 64.51% and 56.82% | Population Mitotic Cells (%) (HEK-293T; [4]): 80% and 76.77% | Population Normal (%) (HEK-293T; [4]): 99.79% and 100% | Population Pyknosed Nuclei (%) (HEK-293T; [4]): 22.82% and 66.44% | Population Tubulin-Different-Phenotype (%) (HEK-293T; [4]): 33.24% and 81.82%
